Experimental data published in ChEMBL document CHEMBL2034980, “N⁴-Phenyl-substituted 2-acetylpyridine thiosemicarbazones: cytotoxicity against human tumor cells, structure-activity relationship studies and investigation on the mechanism of action” (Bioorg Med Chem, 2012).
Active and inactive are the calls of the source.

Tests used:
MCF7 [1] = test: Induction of apoptosis in human MCF7 cells assessed as irregularities in cellular shape at 1 uM after 48 hrs by DAPI staining; assay type: functional, cell-based
T98G [2] = test: Cytotoxicity against human T98G cells expressing mutant p53 after 48 hrs by MTT assay; assay type: functional, cell-based; details: for IC50: read-out: IC50
Procedure, shortened: (§1)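 MTT assay. Cells were grown in DMEM with 10% FBS and penicillin/streptomycin at 37 °C under 5% CO2, seeded at 1–2×10^3 cells/well and treated 12 h later with 1×10^-12 to 1×10^-5 M ([…] from DMSO stock, final DMSO <0.5%) for 48 h. MTT was added at 0.5 mg mL⁻¹, formazan dissolved in DMSO and read at 570 nm. IC50 is the concentration giving 50% cytotoxicity. Quadruplicates, ≥3 independent experiments.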

T98G [3] = test: Induction of apoptosis in human T98G cells assessed as appearance of autophagolysosomes at 1 uM after 48 hrs by acridine orange/ethidium bromide staining-based microscopy; assay type: functional, cell-based
Procedure, shortened: (§2)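 After 48 h at 1 μM, cells were incubated for 15 min in serum-free medium containing 1 μg mL⁻¹ acridine orange and 1 μg mL⁻¹ ethidium bromide. The medium was removed and cells imaged by inverted fluorescence microscopy (530–650 nm). Green/orange nuclear patterns and acidic cytoplasmic vacuoles were scored.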

MCF7 [4] = test: Induction of apoptosis in human MCF7 cells assessed as DNA fragmentation at 1 uM after 48 hrs by DAPI staining; assay type: functional, cell-based
Procedure, shortened: (§3)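 Cells were treated at 1 μM for 48 h, washed in PBS and fixed in 70% methanol for 30 min at room temperature. They were stained with 0.4 μg mL⁻¹ DAPI for 1 h in the dark, and nuclear condensation and fragmentation were scored by fluorescence microscopy (385–410 nm).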

T98G [5] = test: Induction of apoptosis in human T98G cells assessed as DNA fragmentation at 1 uM after 48 hrs by DAPI staining; assay type: functional, cell-based; procedure, shortened: as §3
U-87MG ATCC [6] = test: Induction of apoptosis in human U87 cells assessed as chromatin condensation at 1 uM after 48 hrs by acridine orange/ethidium bromide staining-based microscopy; assay type: functional, cell-based; procedure, shortened: as §2
T98G [7] = test: Induction of apoptosis in human T98G cells assessed as chromatin condensation at 1 uM after 48 hrs by acridine orange/ethidium bromide staining-based microscopy; assay type: functional, cell-based; procedure, shortened: as §2
[8] = (§4) Cytotoxicity against human U87 cells expressing wild-type p53 after 48 hrs by MTT assay; assay type: functional, cell-based, U-87MG ATCC; details: U-87 MG, read-out: IC50; procedure, shortened: as §1
U-87MG ATCC [9] = test: as §4; assay type: functional, cell-based; procedure, shortened: as §1
T98G [10] = test: Induction of apoptosis in human T98G cells assessed as membrane blebbing at 1 uM after 48 hrs […]; assay type: functional, cell-based
U-87MG ATCC [11] = test: Induction of apoptosis in human U87 cells assessed as appearance of autophagolysosomes at 1 uM after 48 hrs by acridine orange/ethidium bromide staining-based microscopy; assay type: functional, cell-based; procedure, shortened: as §2
T98G [12] = test: Induction of apoptosis in human T98G cells assessed as chromatin condensation at 1 uM after 48 hrs by DAPI staining; assay type: functional, cell-based; procedure, shortened: as §3
MCF7 [13] = test: Induction of apoptosis in human MCF7 cells assessed as chromatin condensation at 1 uM after 48 hrs by acridine orange/ethidium bromide staining-based microscopy; assay type: functional, cell-based; procedure, shortened: as §2
U-87MG ATCC [14] = test: Induction of apoptosis in human U87 cells assessed as chromatin condensation at 1 uM after 48 hrs by DAPI staining; assay type: functional, cell-based; procedure, shortened: as §3
U-87MG ATCC [15] = test: Induction of apoptosis in human U87 cells assessed as DNA fragmentation at 1 uM after 48 hrs by DAPI staining; assay type: functional, cell-based; procedure, shortened: as §3
U-87MG ATCC [16] = test: Induction of apoptosis in human U87 cells assessed as irregularities in cellular shape at 1 uM after 48 hrs by DAPI staining; assay type: functional, cell-based
T98G [17] = test: Induction of apoptosis in human T98G cells assessed as cell shrinkage at 1 uM after 48 hrs by DAPI staining; assay type: functional, cell-based
MCF7 [18] = test: Induction of apoptosis in human MCF7 cells assessed as chromatin condensation at 1 uM after 48 hrs by DAPI staining; assay type: functional, cell-based; procedure, shortened: as §3
MCF7 [19] = test: Induction of apoptosis in human MCF7 cells assessed as appearance of autophagolysosomes at 1 uM after 48 hrs by acridine orange/ethidium bromide staining-based microscopy; assay type: functional, cell-based; procedure, shortened: as §2
U-87MG ATCC [20] = test: Induction of apoptosis in human U87 cells assessed as membrane blebbing at 1 uM after 48 hrs by DAPI staining; assay type: functional, cell-based
MCF7 [21] = test: Induction of apoptosis in human MCF7 cells assessed as cell shrinkage at 1 uM after 48 hrs by DAPI staining; assay type: functional, cell-based
[22] = Haemolytic activity in human RBC after 1 hr by photometry; assay type: ADME, cell-based; details: Erythrocyte
Procedure, shortened: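 Human EDTA blood was spun at 700xg for 10 min and the erythrocytes washed three times in cold PBS pH 7.4, then resuspended in it. Cells were incubated with varying compound concentrations for 1 h at 37 °C with shaking. After centrifugation, released haemoglobin was read at 540 nm to give the IC50. Mean ± SD, n = 4.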

MCF7 [23] = test: Cytotoxicity against human MCF7 cells after 48 hrs by MTT assay; assay type: functional, cell-based; details: for IC50: MCF7, 48 h, read-out: IC50; procedure, shortened: as §1
T98G [24] = test: Induction of apoptosis in human T98G cells assessed as irregularities in cellular shape at 1 uM after 48 hrs by DAPI staining; assay type: functional, cell-based
MCF7 [25] = test: Induction of apoptosis in human MCF7 cells assessed as membrane blebbing at 1 uM after 48 hrs by DAPI staining; assay type: functional, cell-based
U-87MG ATCC [26] = test: Induction of apoptosis in human U87 cells assessed as cell shrinkage at 1 uM after 48 hrs by DAPI staining; assay type: functional, cell-based
HeLa [27] = test: Induction of mitotic arrest in human HeLa cells assessed as nuclear condensation by Hoechst 33342 staining; assay type: functional; details: read-out: MEC
Procedure, shortened: (§5)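 HeLa cells (8000/well, collagen-coated plates) were dosed in quadruplicate within 4–6 h of seeding with 10 twofold dilutions or vehicle (0.1% DMSO) for 18 h at 37 °C. Cells were fixed, stained with Hoechst 33342 and immunostained for phosphohistone H3 (Ser10) and α-tubulin, then analysed by automated imaging. Positivity threshold: mean of 28 vehicle wells +1 SD. Values reported as MDEC and EC50.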

HeLa [28] = test: Induction of mitotic arrest in human HeLa cells assessed as mitotic index measuring phosphohistone H3-positive cells by Hoechst 33342 staining; assay type: functional; details: read-out: MEC; procedure, shortened: as §5
HeLa [29] = test: Induction of mitotic arrest in human HeLa cells assessed as reduction in tubulin intensity by Hoechst 33342 staining; assay type: functional; details: read-out: MEC; procedure, shortened: as §5
HeLa [30] = test: Induction of mitotic arrest in human HeLa cells assessed as reduction in cell density by immunofluorescence staining; assay type: functional, cell-based
Procedure, shortened: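 HeLa cells (8000/well), collagen-coated plates, dosed within 4-6 h of seeding in quadruplicate with 10 twofold dilutions or vehicle (DMSO 0.1% final); 18 h at 37 °C, 5% CO2. Formaldehyde fixation, Hoechst 33342 nuclear stain, anti-α-tubulin/anti-phosphohistone H3 immunostaining; automated high-content imaging. Cell density from nuclear counts; EC50 read from dose-response cell density curves.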

| SMILES | Activity (MCF7 [1]) | Activity (T98G [2]) | IC50 (T98G [2]) | Activity (T98G [3]) | Activity (MCF7 [4]) | Activity (T98G [5]) | Activity (U-87MG ATCC [6]) | Activity (T98G [7]) | IC50 [8] | Activity (U-87MG ATCC [9]) | Activity (T98G [10]) | Activity (U-87MG ATCC [11]) | Activity (T98G [12]) | Activity (MCF7 [13]) | Activity (U-87MG ATCC [14]) | Activity (U-87MG ATCC [15]) | Activity (U-87MG ATCC [16]) | Activity (T98G [17]) | Activity (MCF7 [18]) | Activity (MCF7 [19]) | other results |
| --- | --- | --- | --- | --- | --- | --- | --- | --- | --- | --- | --- | --- | --- | --- | --- | --- | --- | --- | --- | --- | --- |
| CC(=NNC(=S)Nc1cccc(I)c1)c1ccccn1 (mixture of isomers) | Active | Dose-dependent effect | 0.061 µM | Active | Active | Active | Active | Active | 0.084 µM | Dose-dependent effect | Active | Active | Active | Active | Active | Active | Active | Active | Active | Active | Activity (U-87MG ATCC [20]): Active; Activity (MCF7 [21]): Active; IC50 [22]: > 10 µM; Activity (MCF7 [23]): Dose-dependent effect; IC50 (MCF7 [23]): 0.045 µM; Activity (T98G [24]): Active; Activity (MCF7 [25]): Active; Activity (U-87MG ATCC [26]): Active |
| CC(=NNC(=S)Nc1ccc(I)cc1)c1ccccn1 (mixture of isomers) | Active | Dose-dependent effect | 0.064 µM | Active | Active | Active | Active | Active | 0.059 µM | Dose-dependent effect | Active | Active | Active | Active | Active | Active | Active | Active | Active | Active | Activity (U-87MG ATCC [20]): Active; Activity (MCF7 [21]): Active; IC50 [22]: > 10 µM; Activity (MCF7 [23]): Dose-dependent effect; IC50 (MCF7 [23]): 0.0066 µM; Activity (T98G [24]): Active; Activity (MCF7 [25]): Active; Activity (U-87MG ATCC [26]): Active |
| CC(=NNC(=S)Nc1ccccc1[N+](=O)[O-])c1ccccn1 (mixture of isomers) | Active | Dose-dependent effect | 0.0066 µM | Active | Active | Active | Active | Active | 0.0043 µM | Dose-dependent effect | Active | Active | Active | Active | Active | Active | Active | Active | Active | Active | Activity (U-87MG ATCC [20]): Active; Activity (MCF7 [21]): Active; IC50 [22]: > 10 µM; Activity (MCF7 [23]): Dose-dependent effect; IC50 (MCF7 [23]): 0.0057 µM; Activity (T98G [24]): Active; Activity (MCF7 [25]): Active; Activity (U-87MG ATCC [26]): Active |
| CC(=NNC(=S)Nc1cccc([N+](=O)[O-])c1)c1ccccn1 (mixture of isomers) | Active | Dose-dependent effect | 0.14 µM | Active | Active | Active | Active | Active | 0.069 µM | Dose-dependent effect | Active | Active | Active | Active | Active | Active | Active | Active | Active | Active | Activity (U-87MG ATCC [20]): Active; Activity (MCF7 [21]): Active; IC50 [22]: > 10 µM; Activity (MCF7 [23]): Dose-dependent effect; IC50 (MCF7 [23]): 0.038 µM; Activity (T98G [24]): Active; Activity (MCF7 [25]): Active; Activity (U-87MG ATCC [26]): Active |
| CC(=NNC(=S)Nc1ccc([N+](=O)[O-])cc1)c1ccccn1 (mixture of isomers) | Active | Dose-dependent effect | 0.14 µM | Active | Active | Active | Active | Active | 0.16 µM | Dose-dependent effect | Active | Active | Active | Active | Active | Active | Active | Active | Active | Active | Activity (U-87MG ATCC [20]): Active; Activity (MCF7 [21]): Active; IC50 [22]: > 10 µM; Activity (MCF7 [23]): Dose-dependent effect; IC50 (MCF7 [23]): 0.052 µM; Activity (T98G [24]): Active; Activity (MCF7 [25]): Active; Activity (U-87MG ATCC [26]): Active |
| COc1cc2c(c(OC)c1OC)-c1ccc(OC)c(=O)cc1[C@@H](NC(C)=O)CC2 [COLCHICINE] | – | – | – | – | – | – | – | – | – | – | – | – | – | – | – | – | – | – | – | – | minimal effective concentration (HeLa [27]): 0.01 µM; minimal effective concentration (HeLa [28]): 0.02 µM; minimal effective concentration (HeLa [29]): 0.01 µM; EC50 (HeLa [30]): 0.03 µM |
